We go through two molecules from ChEMBL document CHEMBL4725242, “Discovery of GS-9688 (Selgantolimod) as a Potent and Selective Oral Toll-Like Receptor 8 Agonist for the Treatment of Chronic Hepatitis B” (J Med Chem, 2020).

One data set has as its target T1, Toll-like receptor 8 (Homo sapiens, UniProt Q9NR97).
T1 sequence (Q9NR97 whole entry): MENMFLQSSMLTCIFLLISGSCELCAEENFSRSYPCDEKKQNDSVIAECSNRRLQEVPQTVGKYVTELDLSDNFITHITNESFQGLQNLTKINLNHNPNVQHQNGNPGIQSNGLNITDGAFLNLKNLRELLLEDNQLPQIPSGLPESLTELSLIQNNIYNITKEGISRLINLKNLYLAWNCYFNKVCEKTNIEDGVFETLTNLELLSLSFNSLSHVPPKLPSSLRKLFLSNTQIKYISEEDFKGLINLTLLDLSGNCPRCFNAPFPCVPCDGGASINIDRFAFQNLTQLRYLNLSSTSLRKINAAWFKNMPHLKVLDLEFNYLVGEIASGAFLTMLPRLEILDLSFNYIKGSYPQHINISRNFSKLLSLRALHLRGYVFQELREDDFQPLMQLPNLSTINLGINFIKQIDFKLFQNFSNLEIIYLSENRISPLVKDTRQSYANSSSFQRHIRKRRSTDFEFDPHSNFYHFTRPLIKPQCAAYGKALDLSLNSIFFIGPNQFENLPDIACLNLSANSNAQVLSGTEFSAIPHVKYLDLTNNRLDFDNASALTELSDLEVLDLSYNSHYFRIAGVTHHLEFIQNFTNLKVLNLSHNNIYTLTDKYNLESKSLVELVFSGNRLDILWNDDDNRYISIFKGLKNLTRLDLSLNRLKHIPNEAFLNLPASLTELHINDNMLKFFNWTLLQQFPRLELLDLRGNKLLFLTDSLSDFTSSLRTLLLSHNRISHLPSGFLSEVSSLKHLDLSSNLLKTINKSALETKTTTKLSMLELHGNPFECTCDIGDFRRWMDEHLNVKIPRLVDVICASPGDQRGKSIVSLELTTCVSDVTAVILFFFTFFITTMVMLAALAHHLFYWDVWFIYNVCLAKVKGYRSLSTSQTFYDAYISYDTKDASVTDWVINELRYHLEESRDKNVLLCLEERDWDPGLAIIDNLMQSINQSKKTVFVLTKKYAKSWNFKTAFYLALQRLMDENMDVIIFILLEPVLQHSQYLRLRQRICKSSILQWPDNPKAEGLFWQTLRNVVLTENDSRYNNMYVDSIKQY
The data set can be described thus: Agonist activity at TLR8 in human cryopreserved PBMC assessed as induction of IL-12p40 production measured after 24 hrs.

The nature of data set [1]: Apparent permeability across basolateral to apical side in human Caco2 cells measured after 1 to 2 hrs by LC-MS/MS analysis. The note with it: Caco-2.
A short description of data set [2]: Clearance in human hepatic microsomes at 2 uM measured up to 60 mins in presence of NADPH generating system by LC-MS/MS analysis. To be noted: liver microsomes. The data set is classed as ADME, Microsome. On the technique in general: Microsomes from liver hold many membrane-bound enzymes, among them those of drug oxidation.
A short description of data set [3]: Apparent permeability across apical to basolateral side in human Caco2 cells measured after 1 to 2 hrs by LC-MS/MS analysis. To be noted: Caco-2.
Data set [4] can be described thus: Selectivity index, ratio of CC50 for human MT4 cells to EC50 for TLR8 in human cryopreserved PBMC assessed as induction of IL-12p40 production.
Data set [5] in a line: Clearance in dog hepatic microsomes at 2 uM measured up to 60 mins in presence of NADPH generating system by LC-MS/MS analysis. The data set is classed as ADME, Canis lupus familiaris, Microsome. The note with it: liver microsomes.
Data set [6] can be described thus: Clearance in cynomolgus monkey hepatic microsomes at 2 uM measured up to 60 mins in presence of NADPH generating system by LC-MS/MS analysis. The data set is classed as ADME, Macaca fascicularis, Microsome. The note with it: liver microsomes.
Data set [7] in a line: Clearance in rat hepatic microsomes at 2 uM measured up to 60 mins in presence of NADPH generating system by LC-MS/MS analysis. The data set is classed as ADME, Microsome. To be noted: liver microsomes.
In a further data set the target is T2, Toll-like receptor 7 (Homo sapiens, UniProt Q9NYK1).
T2 sequence (Q9NYK1 whole entry): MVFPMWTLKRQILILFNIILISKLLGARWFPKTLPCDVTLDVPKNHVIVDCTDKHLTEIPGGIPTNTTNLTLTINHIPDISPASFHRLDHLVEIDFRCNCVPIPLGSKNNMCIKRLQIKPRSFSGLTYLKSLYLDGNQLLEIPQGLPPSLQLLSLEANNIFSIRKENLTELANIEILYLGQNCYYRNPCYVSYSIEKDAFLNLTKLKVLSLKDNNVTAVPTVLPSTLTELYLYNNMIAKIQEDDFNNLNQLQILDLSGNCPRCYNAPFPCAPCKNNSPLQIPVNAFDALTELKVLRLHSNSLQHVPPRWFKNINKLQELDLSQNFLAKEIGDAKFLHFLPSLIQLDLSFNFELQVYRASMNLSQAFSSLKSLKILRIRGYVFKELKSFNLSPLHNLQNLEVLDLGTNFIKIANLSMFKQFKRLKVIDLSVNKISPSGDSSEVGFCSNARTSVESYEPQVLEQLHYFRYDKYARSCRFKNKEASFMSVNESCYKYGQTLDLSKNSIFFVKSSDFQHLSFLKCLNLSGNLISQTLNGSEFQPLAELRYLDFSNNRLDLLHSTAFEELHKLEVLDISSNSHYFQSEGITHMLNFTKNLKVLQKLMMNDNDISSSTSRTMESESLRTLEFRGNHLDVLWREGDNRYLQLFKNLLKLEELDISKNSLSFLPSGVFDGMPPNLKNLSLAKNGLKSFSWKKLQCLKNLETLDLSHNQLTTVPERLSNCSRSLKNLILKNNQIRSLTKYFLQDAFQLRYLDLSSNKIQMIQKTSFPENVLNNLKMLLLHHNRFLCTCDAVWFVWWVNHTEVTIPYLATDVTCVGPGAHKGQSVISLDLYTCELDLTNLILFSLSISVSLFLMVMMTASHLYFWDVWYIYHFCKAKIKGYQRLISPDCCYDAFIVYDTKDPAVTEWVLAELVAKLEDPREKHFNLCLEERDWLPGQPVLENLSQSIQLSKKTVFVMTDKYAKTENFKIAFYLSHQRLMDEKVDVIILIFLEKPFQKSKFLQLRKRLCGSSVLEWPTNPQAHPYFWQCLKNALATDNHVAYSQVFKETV
The data set can be described thus: Agonist activity at TLR7 in human cryopreserved PBMC assessed as induction of IFNalpha production measured after 24 hrs. A digest of the protocol: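 Cryopreserved healthy-donor human PBMC, recovered 2 h at 37°C/5% CO2, then 100k cells/well in RPMI/10% FBS exposed 24 h at 37°C to a 10-point half-log dilution series (0.5% final DMSO). Supernatant IFNα-2a quantified by MSD electrochemiluminescence immunoassay. For the ratio, divided by the IL-12p40 EC50 from the same PBMC screen.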

The nature of data set [8]: Cytotoxicity against human MT4 cells assessed as reduction in cell viability measured after 4 to 5 days by celltiter-glo assay. The data set is classed as cell-based. To be noted: time 4-5 day. (In general: ATP-based viability assays read luminescence as a measure of living cells.)
Data set [9] is described as follows: Drug metabolism in human hepatocytes assessed as core oxidation. The data set is classed as ADME, cell-based, Hepatocyte.
For a further data set, the species on record is Homo sapiens. The data set can be described thus: Selectivity ratio of EC50 for TLR7 in human cryopreserved PBMC assessed as induction of IFNalpha production to EC50 for TLR8 in human cryopreserved PBMC assessed as induction of IL-12p40 production. A digest of the protocol: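 Cryopreserved healthy-donor human PBMC, recovered 2 h at 37°C/5% CO2, then 100k cells/well in RPMI/10% FBS exposed 24 h at 37°C to a 10-point half-log dilution series (0.5% final DMSO). Supernatant IFNα-2a quantified by MSD electrochemiluminescence immunoassay. Normalized to 10 µM GS-9620 positive and DMSO negative controls; EC50 from 4-parameter logistic fit. For the ratio, divided by the IL-12p40 EC50 from the same PBMC screen.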

Usually EC50 stands for the concentration giving half of the maximal effect. In general, Papp B→A refers to how fast a substance crosses the layer from the basolateral side. In general, Papp A→B refers to the apparent permeability from the apical to the basolateral side of a cell layer. As usually defined, the CC50 is the concentration that lowers cell viability or growth by half. In the case of `CCCC[C@@](C)(CO)Nc1nc(N)nc2cccnc12`, the EC50 came to 2.4 µM at Toll-like receptor 8 and 7.9 µM at Toll-like receptor 7. Further, the Papp B→A in [1] was found to be 31 ×10⁻⁶ cm/s. The CLhep predicted at 2 µM is 13.3 mL/min/kg in [2], 25 mL/min/kg in [5], 23.3 mL/min/kg in data set [6] and 58.3 mL/min/kg in data set [7]. Moreover, the Papp A→B in data set [3] was found to be 32 ×10⁻⁶ cm/s. Moreover, the “Ratio CC50/EC50” value in data set [4] came out at 11. In data set [8], the CC50 amounted to 26 µM. In [9], the Drug metabolism entry was “Metabolite_Detected”.

In the case of `CCCC[C@](C)(CO)Nc1nc(N)nc2cccnc12`, the EC50 worked out at 0.17 µM on Toll-like receptor 8 and 15 µM at Toll-like receptor 7. The Papp B→A in data set [1] turned out to be 29 ×10⁻⁶ cm/s. Besides, the CLhep predicted at 2 µM in data set [2] is 13.3 mL/min/kg; in data set [5], 23.3 mL/min/kg; in data set [6], 21.7 mL/min/kg; in data set [7] it was 58.3 mL/min/kg. Further, the Papp A→B in data set [3] came to 29 ×10⁻⁶ cm/s. In the data set filed under Homo sapiens, the Ratio EC50 is over 80. Moreover, in data set [4], the “Ratio CC50/EC50” value is 182. Moreover, the CC50 in data set [8] stood at 31 µM. In addition, in [9], the Drug metabolism result was “Metabolite_Detected”.
